The values that follow come from paper PMC2773749 (Biochemistry, 2009).

The target in one assay is β-lactamase (Enterobacter cloacae, UniProt P05364). Nature of the assay: β-Lactamase promiscuous inhibitor assay. The class given is biochemical. The following applies: in the absence of Triton X-100.
The target of assay [1] is T1, K18PL tau (Homo sapiens, UniProt P10636, P618L). Kind of assay: Primary qHTS K18PL tau fibrillization, ThT fluorescence readout. Format: biochemical. To be noted: for 1° ThT Screen Curve class / 1° ThT Screen Log IC50: ThT fluorescence; for 1° ThT Screen Log IC50: printed as Log IC50; for 1° ThT Screen % Inhib: maximum % inhibition of ThT fluorescence. A digest of the protocol: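 Screen used K18PL tau (15 µM) with Alexa Red-labelled K18PL and 40 µM heparin stock, plus compound at six five-fold dilutions (56 µM–18 nM), run 6 h at 37°C. ThT was added (12.5 µM final, 100 mM glycine pH 8.5) for 1 h at room temperature; read ex 450/em 510 nm. Percent inhibition was computed versus median K18KD and DMSO controls, then pattern-corrected, with concentration-response curves fitted and classified. Single determinations per concentration.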
T1 sequence (P10636 561-686 P618L): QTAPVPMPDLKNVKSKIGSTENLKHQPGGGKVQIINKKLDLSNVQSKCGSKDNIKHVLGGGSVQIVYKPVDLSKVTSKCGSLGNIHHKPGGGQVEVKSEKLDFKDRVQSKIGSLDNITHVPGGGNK

Assay [2] has as its target T1, K18PL tau. Kind of assay: Primary qHTS K18PL tau assembly, fluorescence polarization. Format: biochemical. To be noted: for 1° FP Screen Log IC50: printed as Log IC50; for 1° FP Screen % Inhib: maximum % inhibition of FP. The gist of the method: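 K18PL (30 µM stock with 0.24 µM Alexa Red-labelled K18PL) received compound at six five-fold dilutions (56 µM–18 nM), then heparin, and incubated 6 h at 37°C. FP was read after ThT (ex 555, em 632 nm, P/S channels); mP = 1000*(S−G*P)/(S+G*P), G = 1. Inhibition was normalised to non-fibrillizing K18KD and DMSO wells, pattern-corrected, and curve-fitted and classified. Single determinations.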

Assay [3] can be described thus: Activity in other PubChem / NIH Chemical Genomics Center screens.
The nature of assay [4]: Alexa Red total fluorescence. The following applies: percent inhibition of Alexa Red total fluorescence. A digest of the protocol: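 Alexa Red total fluorescence was computed from the qHTS FP S and P channel readings as TF = S + 2*P. It was expressed as a percentage of the DMSO control value, with values >30% flagged as potential fluorescence interference.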
Assay [5] concerns the target T1, K18PL tau. Nature of the assay: Repeat K18PL tau ThT fluorescence assay. To be noted: repeat testing of screening hits, maximum percent inhibition. The class given is biochemical. A digest of the protocol: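 Retesting of K18PL heparin-induced fibrillization used duplicate samples at each concentration, with the highest tested concentration 80 µM. ThT was read at 12.5 µM final in 100 mM glycine, pH 8.5, with excitation 450 nm and emission 510 nm. IC50 and percent inhibition at the top concentration were derived.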

The target of a further assay is full-length tau40 (Homo sapiens, UniProt P10636). Nature of the assay: Tau40 ThT fluorescence assay. The following applies: inhibition of ThT fluorescence, compound 50 µM. Format: biochemical.
Sequence of full-length tau40 (P10636 1-441 isoform P10636-8): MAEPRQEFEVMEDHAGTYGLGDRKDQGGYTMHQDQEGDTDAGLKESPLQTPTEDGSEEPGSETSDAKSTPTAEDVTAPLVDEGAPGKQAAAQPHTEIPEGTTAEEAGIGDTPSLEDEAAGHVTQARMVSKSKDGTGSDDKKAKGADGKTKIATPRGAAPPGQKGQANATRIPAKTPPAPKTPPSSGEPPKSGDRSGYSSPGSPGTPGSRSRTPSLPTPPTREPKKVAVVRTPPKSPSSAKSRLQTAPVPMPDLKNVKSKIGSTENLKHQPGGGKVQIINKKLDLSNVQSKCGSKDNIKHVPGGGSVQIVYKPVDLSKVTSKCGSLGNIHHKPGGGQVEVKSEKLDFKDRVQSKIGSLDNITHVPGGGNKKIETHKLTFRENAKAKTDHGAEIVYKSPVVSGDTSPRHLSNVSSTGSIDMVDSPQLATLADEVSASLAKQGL
For assay [6], the target named is T1, K18PL tau. Nature of the assay: K18PL tau centrifugation. The class given is biochemical. The following applies: compound 100 µM, Table 1 hits. The gist of the method:
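Heparin-induced K18PL fibrillization was run with test compound at a single concentration of 100 µM or with DMSO vehicle, then centrifuged to sediment fibrils. Supernatant and pellet fractions were analysed by SDS-PAGE, and the percentage of tau remaining in the soluble fraction was determined.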

A further assay has as its target Tau40 (Homo sapiens, UniProt P10636). Nature of the assay: SEC of Tau40 fibrillization reaction post-centrifugation supernatants. To be noted: 50 µM MLS000062428. Format: biochemical. The gist of the method: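 Tau40 (50 µM) was incubated with heparin (20 µM) ± test compound in 100 mM sodium acetate, pH 7.0, for 5 days at 37°C. A no-heparin control was included. Reactions were spun at 40,000 g for 30 min, and supernatants were run on Superdex 200 at 0.4 ml/minute. Void volume was set by blue dextran, with BSA and cytochrome c as markers.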

Assay [7] has as its target tau-mediated MT assembly (K18 tau, bovine brain tubulin) (Homo sapiens, UniProt P10636). Kind of assay: Tau-mediated MT assembly assay. The class given is biochemical. To be noted: 50 µM compound, 40 µM K18, 30 µM tubulin.

Sequence of β-lactamase (P05364 21-381): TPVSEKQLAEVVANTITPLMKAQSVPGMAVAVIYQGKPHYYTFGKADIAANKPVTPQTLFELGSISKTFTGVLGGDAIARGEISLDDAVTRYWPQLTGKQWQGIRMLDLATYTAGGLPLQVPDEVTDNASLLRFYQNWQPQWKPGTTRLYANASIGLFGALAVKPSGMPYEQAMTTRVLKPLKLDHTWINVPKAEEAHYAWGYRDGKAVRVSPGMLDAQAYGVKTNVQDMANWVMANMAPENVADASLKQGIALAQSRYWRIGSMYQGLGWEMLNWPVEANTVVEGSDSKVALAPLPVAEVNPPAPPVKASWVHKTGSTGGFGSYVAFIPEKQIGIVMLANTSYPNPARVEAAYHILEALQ
Sequence of Tau40 (P10636 1-441 isoform P10636-8): as the sequence (P10636 1-441 isoform P10636-8) above
Sequence of tau-mediated MT assembly (K18 tau, bovine brain tubulin) (P10636 561-686): as the sequence (P10636 561-686 P618L) above, with L58P counted along it

At β-lactamase, `NS(=O)(=O)c1cc(C(=O)O)c(NCc2ccco2)cc1Cl` [Furosemide] returned a β-lactamase inhibition of 3%.
As to `CCOC(=O)c1nn(-c2ccccc2)c(=O)c2c(N)scc12` [MLS000034832], at K18PL tau [1], the “1° ThT Screen Curve class” value was found to be 2.1, the “1° ThT Screen Log IC50” value was −5.0 and the “1° ThT Screen % Inhib” value was determined as 80%. The “1° FP Screen Log IC50” value on K18PL tau [2] is on record as −5.3. Besides, in [3], the “promiscuity in other screens” value is recorded as “do not show signs of promiscuity”.
Regarding `CCn1c(CSc2nccn2C)nc2cc(C(=O)O)ccc21` [MLS000058666], at K18PL tau [1], the “1° ThT Screen Curve class” value is recorded as 1.2, the “1° ThT Screen Log IC50” value is on record as −5.4 and the “1° ThT Screen % Inhib” value was determined as 65%. At K18PL tau [2], the “1° FP Screen Curve class” value was 1.2, the “1° FP Screen Log IC50” value is reported as −5.1 and the “1° FP Screen % Inhib” value stood at 41%. For the same compound, the “Total Fluor % Inhib” value in assay [4] is <10%. The “Repeat ThT Assay % Inhib” value at K18PL tau [5] came out at 84%. The “Tau40 % Inhib” value on full-length tau40 came to 81%.
With `CCOC(=O)c1nn(-c2ccc(OC)cc2)c(=O)c2c(N)scc12` [MLS000062428], on K18PL tau [1], the “1° ThT Screen Curve class” value is reported as 2.1, the “1° ThT Screen Log IC50” value is −5.0 and the “1° ThT Screen % Inhib” value is recorded as 94%. For the same compound, at K18PL tau [2], the “1° FP Screen Curve class” value was determined as 2.2, the “1° FP Screen Log IC50” value is on record as −5.0 and the “1° FP Screen % Inhib” value is listed as 46%. Besides, the “Total Fluor % Inhib” value in assay [4] amounted to 49%. Moreover, at K18PL tau [5], the “Repeat ThT Assay % Inhib” value was determined as 97%. For the same compound, on K18PL tau [6], the “Centrifugation % Soluble” value is reported as 80%. Besides, at full-length tau40, the “Tau40 % Inhib” value amounted to 64%. Besides, on Tau40 (eluted in column void volume), the “oligomeric tau species in post-centrifugation supernatant” value is listed as “detectable oligomeric species”. The “amount of monomeric tau in post-centrifugation supernatant” value on Tau40 (relative to untreated fibrillization reaction) was “appreciable increase”. In addition, the “promiscuity in other screens” value in assay [3] is listed as “do not show signs of promiscuity”.
On to `CN(C(=S)Nc1cccnc1)c1ccc(O)cc1` [MLS000339510], for which the “1° ThT Screen Log IC50” value on K18PL tau [1] is −5.7. Moreover, the “1° FP Screen Log IC50” value on K18PL tau [2] is −5.5.
For `CC(N)[C@H](O)c1ccc(O)c(O)c1` (stereo partly drawn) [NCGC00093795], the “1° ThT Screen Log IC50” value at K18PL tau [1] is recorded as −5.5. In addition, the “1° FP Screen Log IC50” value at K18PL tau [2] was −5.7. At K18PL tau [5], the “Repeat ThT Assay % Inhib” value is recorded as 103%.
Take `CC(=O)c1c(O)c(C)c(O)c(Cc2c(O)c3c(c(C(=O)/C=C/c4ccccc4)c2O)OC(C)(C)C=C3)c1O` [Rottlerin]: the β-lactamase inhibition on β-lactamase was determined as 53%.
For the compound `CN(C)c1ccc2nc3ccc(=[N+](C)C)cc-3sc2c1` [methylene blue, reference compound], in [7], the “effect on tau-mediated tubulin polymerization” value is given as “significant diminution”. Also, in assay [3], the “promiscuity in other screens” value was “active in a high percentage of PubChem screens”.
